Assay outcomes: PubChem, several laboratories
Only some compounds are listed: those with a hit (about 4.6% of all), similar ones and a draw of the others.
Pemphigus Ab inh = blocks pemphigus antibody binding to human desmoglein-3 | DSG3-coupled beads, scFv-anti-DSG3-GFP binding, flow cytometry; hits give low values | binding (percent of control), % at 10 µM | AID 588358 | 310,000 tested, 0.48% active;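 active means binding more than 3 SD below its plate's average and above zero; inconclusive means below that plate limit but binding exactly zero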;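 further: hits lower antibody fragment binding to DSG3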
PolyA inhibitor = yeast polyadenylation inhibition; S. cerevisiae SKY197-pL101 polyadenylation reporter, beta-gal luminescence; efflux-impaired pdr1/pdr3 knockout yeast; score 100 = 6 SD above DMSO; activity score, % at 12 µM; 300,000 tested, 0.02% active;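 active means lowest replicate activity score at least 50, where 100 means six control SD above control mean; inconclusive means lowest score under 50 but half or more replicates reach 50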;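 further: yeast exposed to compound for 9 h at 30 °C; higher score means more reporter readthrough which indicates perturbed polyadenylation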
NALP1 inh = blocks the NALP1 inflammasome reconstituted in yeast; S. cerevisiae NALP1/ASC/caspase-1 growth, X-gal OD620, 72 h; inhibition, % at 10 µM; 280,000 tested, 0.61% active; in the data active means inhibition mostly above about 24%, no sharp cut-off; inactive means mostly below about 32%
ALR H2O2 inh = blocks human ALR sulfhydryl oxidase activity; P55789; purified ALR, DTT oxidation, H2O2 HRP-luminol luminescence; inhibition, % (test concentration not listed); 290,000 tested, 3.8% active; AID 485317;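 active means mean replicate inhibition above about 79%, with every replicate also reaching it, limit read from the data; inconclusive means only one of the two criteria met; inactive means mean below limit and not every replicate reaching it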
Target sequence (P55789 whole entry, looked up): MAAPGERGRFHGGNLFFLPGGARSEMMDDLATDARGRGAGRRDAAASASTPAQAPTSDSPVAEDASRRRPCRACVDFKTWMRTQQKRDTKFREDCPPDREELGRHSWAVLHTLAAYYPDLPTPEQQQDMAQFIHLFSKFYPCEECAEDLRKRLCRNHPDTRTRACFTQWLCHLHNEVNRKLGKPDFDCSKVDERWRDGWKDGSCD
Arrestin-AP2 inh = blocks beta-arrestin peptide binding to AP2 adaptin | FITC-arrestin peptide / GST-AP2 beads, flow cytometry; AP2 beta2 appendage carries R879A mutation | inhibition, % at 10 µM | 340,000 tested, 0.31% active | AID 504490;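 active means inhibition above a set limit, near 3 SD of compounds lacking own fluorescence, cut at about 54% in these data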
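System: GST-AP2 R879A glutathione beads. Medium: PBS with 0.05% Tween 20 and 0.1% BSA. Also added: FITC-arrestin peptide, 50 nM. Incubation: 12 min plus 1 h, RT. Measured by: high-throughput flow cytometry of beads, ex 488, em 535 nm. Evaluation: percent drop in bead-associated FITC signal.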
NLRP3 yeast inh = blocks the NALP3 inflammasome reconstituted in yeast. 330,000 tested, 0.39% active. AID 2825. inhibition, % at 10 µM. Yeast reconstituted NLRP3/ASC/caspase-1, beta-gal luminescence, 24 h;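 active means inhibition of 50% or more; inactive means inhibition below 50%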
Of the large screens only hits and unclear results are named; the others gave an inactive call.

C=CCn1nnnc1SCC(=O)Nc1cccc(C(F)(F)F)c1	none
COc1cccc(N2CCN(C(=O)C3CCN(C(=O)Nc4ccccc4)CC3)CC2)c1	none (no result: PolyA inhibitor, NALP1 inh, ALR H2O2 inh, Arrestin-AP2 inh, NLRP3 yeast inh)
Cc1ccc(CNS(=O)(=O)c2ccc(-n3cnnn3)c(C)c2)cc1	none
CCN(CC)S(=O)(=O)c1ccc2[nH]cc(C(=O)NCCN3CCCCCC3)c(=O)c2c1	NALP1 inh 32.5
Cc1cc(C)n(CCC(=O)N2CCCC(Nc3ccc(F)cc3)C2)n1 (configuration not stated)	ALR H2O2 inh 98
COc1ccc(CNC(=O)CS(=O)Cc2nc(-c3ccc(OC)c(OC)c3)oc2C)cc1 (configuration not stated)	ALR H2O2 inh 98.9
CC1CCCN(S(=O)(=O)c2ccc(C(=O)Nc3nnc(C4=COCCO4)o3)cc2)C1 (configuration not stated)	ALR H2O2 inh 98 (no result: Pemphigus Ab inh)
Cc1cnc(C(=O)Nc2ccc(F)c(F)c2)cn1	none
CCN(CC(=O)Nc1c(F)cccc1F)C(=O)CCCSc1nc2ccccc2[nH]1	none (no result: PolyA inhibitor, NALP1 inh, ALR H2O2 inh, Arrestin-AP2 inh, NLRP3 yeast inh)
CC(C)C(c1nnnn1C1CCCC1)N1CCc2ccccc21 (configuration not stated)	ALR H2O2 inh 99 (no result: PolyA inhibitor)
Cc1ccc2c(c1)-c1cc(C)ccc1C2=O	none (no result: PolyA inhibitor, NALP1 inh, ALR H2O2 inh, NLRP3 yeast inh)
CCC(C)(C)NC(=O)C(c1cccc(OC)c1OC)N(C(=O)CCC(=O)Nc1cc(C)on1)c1ccc2c(c1)OCCO2 (configuration not stated)	none (no result: ALR H2O2 inh)
O=C1CSC(=Nc2ccc(O)cc2)N1c1ccc(O)cc1	ALR H2O2 inh 98.7 (no result: PolyA inhibitor)
Cc1oc(-c2ccc(Cl)cc2)nc1CS(=O)CC(=O)NC1CCCCCC1 (configuration not stated)	none
COc1ccc([C@H]2N[C@]3(CCCN(Cc4ccc(C)cc4)C3=O)[C@H]3C(=O)N(Cc4ccccc4)C(=O)[C@@H]23)cc1	none (no result: PolyA inhibitor, NALP1 inh, ALR H2O2 inh, Arrestin-AP2 inh, NLRP3 yeast inh)
Cc1ccccc1NC(=O)c1cnn(-c2ccccc2)c1C	none
Cc1n[nH]c(C)c1S(=O)(=O)N(CC(=O)NC1CCCC1)c1ccc(C(C)C)cc1	ALR H2O2 inh 81
CS(=O)(=O)N1CCN(c2ccc([N+](=O)[O-])c(NCc3cccnc3)c2)CC1	Pemphigus Ab inh 25
CCOCc1c(C(=O)N2CCN(CC(=O)Nc3ccc(F)cc3)CC2)oc2ccccc12	Pemphigus Ab inh inconclusive (no result: PolyA inhibitor, NALP1 inh, ALR H2O2 inh)
CC(=O)Nc1cccc(NC(=O)CSc2ncc(-c3ccccc3)[nH]2)c1	ALR H2O2 inh 98.6
Cc1cccc(C)c1N=Nc1c(C)cc(O)cc1C	ALR H2O2 inh 92.4
O=C(Nc1cccc([N+](=O)[O-])c1)c1[nH]ncc1Cl	ALR H2O2 inh 95.5
CCOC(=O)N/N=C/c1cc(OC)c(O)c(OC)c1	ALR H2O2 inh 99
COCCNC(=O)CSc1c2c(nc3ccc(Cl)cc13)CCCC2	ALR H2O2 inh 98
CCN(Cc1ccccc1)C(=O)CCS(=O)(=O)c1cc2c(cc1Cl)NC(=O)CO2	none
Cc1ccccc1N/N=C/c1ccc(C#N)cc1	none
O=C(C1CC(=O)N(c2ccc3c(c2)OCCO3)C1)N1CCCC(C(F)(F)F)C1 (configuration not stated)	none (no result: NALP1 inh)
CN(C)c1ccc(/C=C2\CCCCC2=O)cc1	ALR H2O2 inh 91.5
COc1ccc(N2CCN(C(=O)CN(CCc3ccccc3)S(C)(=O)=O)CC2)cc1	ALR H2O2 inh 88
COc1cccc(NC(=O)c2ccc3c(c2)OCCO3)c1	none (no result: ALR H2O2 inh)
Cc1ccc(-c2csc3nc[nH]c(=S)c23)cc1	ALR H2O2 inh 96.6
O=C(NCc1ccccc1)C1CCCC1	none (no result: Pemphigus Ab inh, Arrestin-AP2 inh)
COc1ccc(-n2cnc3cc(NCc4cccs4)ccc32)cc1	ALR H2O2 inh 95 (no result: Pemphigus Ab inh)
CCn1nc(C)c(CN2CCCC(CO)(Cc3cccc(Cl)c3)C2)c1C (configuration not stated)	none
CCN(CC)C(=O)C1=C(C)N(CCCOC)C(=O)C(CC(=O)NCc2ccco2)C1 (configuration not stated)	none (no result: PolyA inhibitor, NALP1 inh, ALR H2O2 inh, Arrestin-AP2 inh, NLRP3 yeast inh)
Cc1ccc(NC(=O)CN(C)C(=O)C(C)N2CCN(Cc3ccccc3C)CC2)cc1 (configuration not stated)	Pemphigus Ab inh inconclusive (no result: PolyA inhibitor, NALP1 inh, ALR H2O2 inh)
